# Most compounds without a hit are left out; they make up all but 3.6% or so of the library.
# SR-BI DiI-HDL act: activators of SR-BI mediated DiI-HDL uptake, primary screen, ldlA[mSR-BI] CHO cells, DiI fluorescence | 3 h; 100 = double the neutral-control signal | activation, % at 12.5 µM | 320,000 tested, 0.096% active;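 active = mean replicate activation of at least 60% and every replicate at or above 60%; inconclusive = mean or all-replicate condition met, but not both; inactive = mean below 60% and not all replicates reaching 60%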
#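 Test system: SR-BI-overexpressing, LDLR-lacking CHO cells; Also added: labelled HDL, 10 µg/mL; Measured by: bottom-read cell fluorescence after medium removal, ex 550/em 595 nm; Timing: 3 h uptake period with compound, 37 °C; Buffer or medium: F12, 0.5% BSA, 25 mM HEPES; Doses: single compound concentration, delivered by pin transfer.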
# Wnt bcat act: Wnt/beta-catenin pathway activators, primary screen, cell-based, plate reader, single point | activation, % at 9.35 µM | Wnt/beta-catenin reporter cell assay, activator | AID 743398, 2014 | 300,000 tested, 1.2% active; in the data active = activation above about 30%, passing the limit was not always enough; inconclusive = no clear call, values can overlap the other calls
# HSF-1 act: HSF-1 activators, primary screen, NIH3T3-HGL cells, MG132 stress, luminescence, single point | NIH3T3-HGL HSF-1 luciferase reporter, 8 h; 100% = twice DMSO control signal | activation, % at 9 µM | 300,000 tested, 1.7% active | AID 504408, 2011;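 active = mean replicate activation of at least 50% with a set share of replicates each reaching 50%; inconclusive = only one of those two conditions met; inactive = mean below 50% and too few replicates reaching it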
# SR-BI HDL uptake: inhibitors of SR-BI mediated HDL lipid uptake, primary screen, ldlA[mSR-BI] cells, fluorescence, single point | Scavenger receptor class B member 1 (Mus musculus), Q61009 | ldlA[mSR-BI] CHO cells, DiI-HDL uptake fluorescence, 3 h | inhibition, % at 12.5 µM | 320,000 tested, 0.96% active | AID 488896, 2010;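 active = mean replicate inhibition of at least 70% and a set share of replicates each scoring 70 or more; inconclusive = meets just one of the two criteria; inactive = fails both criteria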
# Target sequence (Q61009 whole entry, looked up): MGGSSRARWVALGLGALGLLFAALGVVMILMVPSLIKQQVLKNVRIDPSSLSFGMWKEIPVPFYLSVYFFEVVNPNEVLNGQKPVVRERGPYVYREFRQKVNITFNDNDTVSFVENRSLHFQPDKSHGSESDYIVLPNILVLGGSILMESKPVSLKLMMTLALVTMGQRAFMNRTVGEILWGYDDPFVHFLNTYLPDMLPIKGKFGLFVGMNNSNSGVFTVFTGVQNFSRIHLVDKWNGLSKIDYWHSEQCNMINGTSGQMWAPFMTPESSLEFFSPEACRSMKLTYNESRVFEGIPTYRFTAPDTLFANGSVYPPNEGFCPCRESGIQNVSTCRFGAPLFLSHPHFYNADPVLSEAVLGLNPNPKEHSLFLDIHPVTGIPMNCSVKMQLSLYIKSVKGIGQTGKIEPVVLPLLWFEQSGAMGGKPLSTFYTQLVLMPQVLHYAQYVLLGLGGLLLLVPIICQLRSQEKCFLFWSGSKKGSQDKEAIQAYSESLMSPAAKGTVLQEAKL
# MITF TRPM1 HTS: activators of MITF-driven TRPM1 promoter reporter, primary screen, cell-based, SK-MEL-5, luciferase, single point. activation, % at 12.5 µM. SK-MEL-5 TRPM1-promoter luciferase, 24 h; % of positive control, neutral wells = 0. AID 588334, 2011. 300,000 tested, 0.75% active;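 active = mean activation of at least 80% with every replicate also reaching 80%; inconclusive = mean reaches 80% but some replicate falls short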
# Numbers stand for hits; . = inactive; ? = inconclusive; / = no result shown.
SMILES,SR-BI DiI-HDL act,Wnt bcat act,HSF-1 act,SR-BI HDL uptake,MITF TRPM1 HTS
O=C(NC1=NCCS1)c1cccc(Br)c1,.,42,.,.,/
COc1ccc(C(=O)Nc2nnc(SCC(=O)Nc3ccc(NC(C)=O)cc3)s2)c(OC)c1,.,36,.,.,.
O=Nc1c2nc3ccccc3n(O)c-2c2ccccc12,.,40,.,.,/
Cc1cccc(OCc2nnc(SCC(=O)N(C(C)C)C(C)C)n2Cc2ccco2)c1C,.,/,60.1,.,.
O=C(CSC1CS(=O)(=O)c2cc([N+](=O)[O-])ccc21)NNC(=O)c1ccccc1 (configuration not stated),.,.,.,.,/
COc1cccc(OC2(C)CCN(Cc3cccn3-c3nccs3)C2)c1 (configuration not stated),/,.,/,/,/
CS(=O)(=O)N1CCC2CC1c1cc(-c3ccccc3)ccc12 (configuration not stated),.,.,/,.,.
C[C@H](CO)N1C[C@H](C)[C@@H](CN(C)S(=O)(=O)c2ccc(F)cc2)Oc2ncc(Br)cc2C1=O,/,.,/,/,/
CCCCNC(=O)C1(C)CCN1C(=O)c1cc(-c2cccs2)oc1C (configuration not stated),/,.,/,/,/
COC(=O)C1=C(C)N(Cc2ccc(Cl)cc2)C(=S)NC1c1ccc(Cl)cc1 (configuration not stated),/,.,/,/,/
Cc1ccc2nc(-c3ccccc3)cc(C(=O)Nc3cccnc3)c2c1,.,.,/,.,.
O=C(O)c1ccc(S(=O)(=O)/N=C2\C=C(Nc3ccccc3F)C(=O)c3ccccc32)cc1,.,.,65,.,.
Nc1cccc2c1C(=O)N(C(=O)/C=C/c1ccc(F)cc1)C2=O,.,.,61,.,.
CCc1nnc(NC(=O)C2Cc3ccccc3CN2S(=O)(=O)c2cccs2)s1 (configuration not stated),.,/,83.9,.,.
CCc1nc2ccc(C(=O)NCCCN3CCCC3=O)cn2c1N(CC)C(C)=O,/,.,/,/,/
CC(C)C[C@H]1COc2cccc(F)c2S(=O)(=O)N1,/,.,/,/,/
c1cncc(-c2noc(-c3ccc4ccccc4c3)n2)c1,.,.,.,.,.
Nc1nc(-c2cccnc2)nc2sc3c(c12)CCCC3,.,?,80,.,.
COc1ccc(C(=O)/C=C/Sc2nc3ccccc3o2)cc1,.,.,92.6,.,/
COc1ccc(NC(C)=O)cc1S(=O)(=O)Nc1ccccc1C(=O)NCCc1ccccc1,.,.,.,.,99
O=C(NCCNC(=O)Oc1cccc2ccccc12)Oc1cccc2ccccc12,.,.,/,.,.
CC(=O)c1cccc(NC(=S)NC(=O)C(C)C)c1,.,36.5,.,.,.
Cc1cc(/C=C(\C#N)C(=O)NCc2ccco2)c(C)n1C1CCCC1,.,39,.,.,.
Cc1cc(NC(=O)Cc2cn(C)c3ccccc23)ccc1Oc1cccnc1,/,.,/,/,/
COC(=O)c1ccc(CNC(=O)COC(=O)/C=C/c2cccc(OC)c2)cc1,/,.,/,/,/
SMILES,SR-BI DiI-HDL act,Wnt bcat act,HSF-1 act,SR-BI HDL uptake,MITF TRPM1 HTS
Cc1cc(S(=O)(=O)Nc2ccc(C(=O)NCCN3CCOCC3)cc2)ccc1F,/,.,/,/,/
CCOC(=O)N/N=C/c1ccccc1F,.,/,.,.,.
COc1ccc(NC(=O)CN(C)C(=O)c2ccc(N3CCCCC3)c([N+](=O)[O-])c2)cc1,.,.,.,.,.
O=C(COc1ccc(F)c(Cl)c1)c1ccc[nH]1,.,.,93,.,.
CCn1c(-c2ccccc2)csc1=Nc1ccc(O)cc1,.,66,.,.,.
Cc1ccc(NC2OC(C(O)CO)C(O)C2O)cc1[N+](=O)[O-] (configuration not stated),.,/,.,.,.
O=C(NCc1ccccc1)[C@H]1CCCN1C(=O)[C@H]1CCCN1C(=O)c1ccc(F)cc1F,/,.,/,/,/
CC(C)(C)c1nc(SCC(=O)Nc2ccc(N3CCOCC3)cc2)c2ccccc2n1,.,/,58,.,/
CC1CN(C(=O)c2ccc(COc3ccc4ccccc4c3)o2)CC(C)O1 (configuration not stated),.,.,.,.,/
COC(=O)c1ccc2c(=O)[nH]c(CSc3nc(C)cs3)nc2c1,.,35.1,.,.,.
COc1ccccc1C1=NC(c2ccc(C)cc2)N=C1C (configuration not stated),.,52,.,.,.
COc1ccc(C(=O)Nc2cccc(C(C)=O)c2)cc1OC,.,/,.,.,.
Cc1ccc(S(=O)(=O)Nc2c(C)n(C)n(-c3ccccc3)c2=O)cc1C(=O)OC(C)C(=O)c1ccccc1 (configuration not stated),.,.,/,.,.
CCN1CCN(C(=O)c2ccc(CS(=O)(=O)Cc3ccccc3Cl)o2)CC1,/,.,/,/,/
OCC1OC(Nc2ccccc2C=NO)C(O)C1O (configuration not stated),/,.,/,/,/
C(=C\c1nnc(-c2cccs2)o1)/c1ccccc1,.,.,?,.,123
c1ccc(CSc2ncnc3sccc23)cc1,.,/,.,.,.
CC(=O)Nc1ccc2c(c1)Cc1ccc(Cl)cc1-2,.,.,/,74.4,.
CC(=O)Oc1ccc(C(=O)Nc2cccc(NC(=O)c3ccco3)c2)cc1,.,.,.,.,.
COc1cc(C)cc(C(=O)C=Cc2ccccc2)c1O,.,.,/,.,.
COc1ccc(NC(=O)CN(C)C(=O)c2cccc(S(=O)(=O)N3CCCc4ccccc43)c2)cc1,.,.,.,.,.
COc1cc2ccc(C=O)cc2cc1OC,/,.,/,/,/
Cc1nnc(N/N=C/c2ccc(-c3ccc(Br)cc3)o2)n1N,.,.,.,.,.
COc1cc2c(cc1OC)/C(=C/C(=O)c1cccc([N+](=O)[O-])c1)NCC2,.,.,.,.,.
CCCNC(=O)C1(C)CCN(C(=O)/C=C/c2ccccc2)C1 (configuration not stated),/,.,/,/,/
SMILES,SR-BI DiI-HDL act,Wnt bcat act,HSF-1 act,SR-BI HDL uptake,MITF TRPM1 HTS
C[C@@H]1CN([C@H](C)CO)C(=O)c2cc(C#CC3CCCCC3)cnc2O[C@H]1CN(C)Cc1cccnc1,/,.,/,/,/
CCN1/C(=C/C=C/c2oc3ccc(-c4ccccc4)cc3[n+]2CC)Oc2ccc(-c3ccccc3)cc21,.,.,103,.,.
COc1ccc(C(=O)COC(=O)c2sccc2C)cc1OC,.,45.3,/,.,103.3
Nc1cccc(C#Cc2ccc3c(=O)c4ccccc4oc3c2)c1,.,.,/,.,132
CN(CC(=O)Nc1ccc(F)cc1)C(=O)COC(=O)c1cccc(N(C)C)c1,.,41,/,.,/
O=[N+]([O-])c1ccc(Cc2nnc(-c3ccccc3Cl)o2)cc1,/,.,.,/,103
Cc1cc(N2CCN(CC(C)(C)O)C[C@H]2C)ccc1N1CCN(CC(C)(C)O)[C@H](C)C1,/,.,/,/,/

# From PubChem
